Measured values from different studies.
Compare with care: the assays were run in different laboratories.
Target: Rhodopsin kinase GRK1 (GRK1, Homo sapiens, UniProt Q15835)
Residues used in one study (Q15835 1-563): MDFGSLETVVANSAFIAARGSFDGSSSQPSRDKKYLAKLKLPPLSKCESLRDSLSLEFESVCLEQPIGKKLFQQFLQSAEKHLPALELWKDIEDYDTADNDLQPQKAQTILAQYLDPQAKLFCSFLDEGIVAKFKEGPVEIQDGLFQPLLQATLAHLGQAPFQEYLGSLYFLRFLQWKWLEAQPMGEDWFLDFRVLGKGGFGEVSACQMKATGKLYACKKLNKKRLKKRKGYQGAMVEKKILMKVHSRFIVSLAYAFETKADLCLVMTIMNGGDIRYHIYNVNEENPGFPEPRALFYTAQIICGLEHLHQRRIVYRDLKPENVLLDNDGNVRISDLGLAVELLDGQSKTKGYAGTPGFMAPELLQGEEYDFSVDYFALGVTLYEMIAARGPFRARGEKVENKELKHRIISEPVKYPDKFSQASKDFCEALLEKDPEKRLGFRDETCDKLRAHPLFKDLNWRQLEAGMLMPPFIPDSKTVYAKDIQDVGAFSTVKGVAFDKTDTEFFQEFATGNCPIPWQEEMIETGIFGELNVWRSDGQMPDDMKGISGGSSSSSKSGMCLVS

Compound	test	setting	endpoint	result
CC(C)CC(=O)N1CCc2nc(-c3ccc(Br)cc3)nc(N(C)Cc3ccccc3)c2C1	cell-free assay, competition with immobilised ligand	0.1 µM	remaining binding	100%
Cn1c2c(c3ccc(Cl)c(Cl)c31)C(C#N)C1(CCCCC1)NC2=O (racemic)	thermal stability, DSF	10 µM	ΔTm	0.1 °C
Cc1cc(NC(=O)c2cccc3cc(-c4cccc5[nH]nc(N)c45)ccc23)ccc1F	enzyme activity, inhibitor	0.1 µM	activity vs control	85%
Cn1c2c(c3ccc(Cl)c(Cl)c31)C(C#N)C1(CCCC1)NC2=O (stereo not drawn)	thermal stability, DSF	10 µM	ΔTm	0 °C
O=C(Nc1cnn(-c2csc(C(=O)NC3COC3)c2)c1)Nc1ccccc1Cl	enzyme activity, inhibitor	5 µM	remaining activity	91.9%
COc1ccc2c(c1)O[C@H](c1ccc(OC)c(OC)c1)C[C@@H]2NC(=O)C1(c2ccc3c(c2)OC(F)(F)O3)CC1	cell-free assay, competition with immobilised ligand	1 µM	remaining binding	97%
Cc1ccc(C(=O)Nc2ccc(CN3CCN(C)CC3)c(C(F)(F)F)c2)cc1C#Cc1cnc2cccnn12	enzyme activity, inhibitor	23.5 nM	remaining activity	93%
Cc1cnc(NC2CCOCC2)nc1-n1cnc(C(=O)NC(CN)c2cc(F)cc(Cl)c2)c1 (stereo not drawn)	enzyme activity, inhibitor, radiometric	1 µM	remaining activity	98%
Cc1ccc(C(=O)NCc2ccsc2)cc1C#Cc1cn(C(C)C)c2ncnc(N)c12	enzyme activity, inhibitor	1 µM	activity vs control	106%
Cc1cc(NC(=O)c2cccc(S(F)(F)(F)(F)F)c2)cc(-n2ccn3nc(-c4cccnc4)cc23)c1	cell-free assay, competition with immobilised ligand	1 µM	remaining binding	50.4%
COc1cc(Cl)c(C(=O)N[C@@H](CN[C@H]2CC[C@@H](N)CC2)Cc2ccc(C#N)cc2)cc1-c1ccc(CN[C@H](C)c2ccc(C)cc2)o1	enzyme activity, inhibitor	1 µM	remaining activity	100%
Cn1c2c(Cl)c(Cl)ccc2c2cc[nH]c(=O)c21	thermal stability, DSF	10 µM	ΔTm	1.5 °C
O=C(N1CCS(=O)(=O)CC1)N1C[C@H](c2ccc(OC(F)(F)F)cc2)C[C@H](c2nc(C3CC3)no2)C1	cell-free assay, competition with immobilised ligand	1 µM	remaining binding	92%
CCN1CCC2(CC1)NC(=O)c1c(c3ccc(Cl)c(Cl)c3n1C)C2C#N (racemic)	thermal stability, DSF	10 µM	ΔTm	1.2 °C
NS(=O)(=O)c1cc(NC(=O)Cc2ccccc2)ccc1Oc1cccc(Cl)c1	cell-free assay, competition with immobilised ligand	1 µM	remaining binding	83%
